STAT3 activator: STAT3 signaling activation; U3A cells, IL-6 STAT3-luciferase reporter, luminescence; 100% = signal with IL-6 EC80 alone; activation (% of control), % at 5.6 µM; actives 0.91% (n = 190,000); AID 871;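 active means activation above the screen-wide mean of compound activation plus 3 SD, cut at about 130% in these data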
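system = STAT3-luciferase reporter U3A cells | reagent = IL-6 stimulus at 33 ng/mL final | timing = 1 h compound pre-exposure, 6 h IL-6 stimulation, 37 °C | measured by = luminescence | evaluation = % activation versus median of IL-6-stimulated wells | control set = IL-6-only wells as 100% reference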
hK5 inh: kallikrein 5 (human) inhibition | recombinant hK5, fluorogenic AMC substrate cleavage | Q9Y337 | actives 0.59% (n = 210,000) | inhibition, % at 5 µM;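 active means inhibition of 40% or more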
thrombin 1536: thrombin (human) inhibition; P00734; alpha-thrombin, Boc-VPR-AMC fluorogenic substrate cleavage; inhibition, % at 5 µM; actives 0.26% (n = 220,000);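 active means inhibition at or above 40%; inactive means inhibition below 40%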
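Assay system: human alpha-thrombin enzyme. Reagent: Boc-VPR-AMC substrate, 15 µM final. Compound dosing: one concentration per compound, 5 µM, with 0.2% DMSO. Incubation: room-temperature reaction. Technique: AMC fluorescence, 355/460 nm. Measure: % inhibition relative to enzyme controls and enzyme-free blanks.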
AHR act: activators of human aryl hydrocarbon receptor; P35869; AHR-responsive luciferase reporter cells, luminescence; activation, % at 5 µM; actives 2.5% (n = 320,000); in the data active means activation above about 47%
FXIIa inh 1536: inhibitors of human coagulation factor XIIa; actives 0.3% (n = 220,000); P00748; inhibition, % at 5 µM; purified FXIIa, Boc-QGR-AMC fluorogenic substrate, 2 h; in the data active means inhibition above about 40%
FXIa inh 1536: inhibitors of human coagulation factor XIa | P03951 | purified FXIa, Boc-Glu-Ala-Arg-AMC fluorogenic substrate | inhibition, % at 5 µM | actives 0.14% (n = 220,000) | AID 798;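 active means inhibition of at least 40%; inactive means inhibition below 40%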;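 further: fluorescence of freed AMC excited at 355 nm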
Target sequence (P03951 19-387 limits assumed): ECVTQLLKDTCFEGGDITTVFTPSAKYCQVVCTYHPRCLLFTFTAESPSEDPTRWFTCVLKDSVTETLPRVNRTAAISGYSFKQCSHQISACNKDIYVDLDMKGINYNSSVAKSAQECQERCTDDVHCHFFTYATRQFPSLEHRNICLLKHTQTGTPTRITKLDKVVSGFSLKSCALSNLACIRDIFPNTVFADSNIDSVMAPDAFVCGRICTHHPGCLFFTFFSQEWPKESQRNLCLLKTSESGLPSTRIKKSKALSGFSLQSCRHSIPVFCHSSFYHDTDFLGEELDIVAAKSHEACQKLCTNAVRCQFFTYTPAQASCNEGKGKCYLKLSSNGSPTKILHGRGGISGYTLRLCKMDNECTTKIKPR
Target sequence (P03951 388-625 limits assumed): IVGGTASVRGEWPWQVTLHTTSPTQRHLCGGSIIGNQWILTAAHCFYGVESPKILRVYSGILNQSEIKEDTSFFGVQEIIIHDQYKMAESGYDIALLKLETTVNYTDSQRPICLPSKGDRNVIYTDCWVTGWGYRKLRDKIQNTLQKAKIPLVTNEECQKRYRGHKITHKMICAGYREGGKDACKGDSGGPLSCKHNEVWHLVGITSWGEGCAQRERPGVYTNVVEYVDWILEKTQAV
AHR act cf: confirmation of human aryl hydrocarbon receptor activators. shares compounds with AHR act. human cells, AHR-responsive luciferase reporter, luminescence. activation, % at 9 µM. actives 87% (n = 2,300); in the data active means activation above about 49%;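 further: HepG2 hepatoma cells carrying a DRE-driven firefly luciferase reporter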
PXR counter: PXR activation, counter-screen for AHR activators. shares compounds with AHR act. cell-based PXR reporter, luciferase luminescence. activation, % at 11.6 µM. actives 88% (n = 2,300); in the data active means activation above about 11%;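 further: human hepatoma DPX-2 cells expressing full-length human PXR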
Large screens that a line does not name were inactive (follow-up assays come after a bar, where shown). Only some compounds are listed: those with a hit (about 3.5% of all), similar ones and a draw of the others.

Cc1c(C(=O)N/N=C/C(C)C)[nH]c2c([N+](=O)[O-])cccc12	AHR act 86 | AHR act cf inactive | PXR counter 10
O=C(c1ccccc1)N1CCN(Cc2c[nH]c3ccccc23)CC1	none
COc1ccc(C(=O)NCCOc2ccccc2Cl)c(OC)c1OC	none (no result: STAT3 activator, hK5 inh, thrombin 1536, FXIIa inh 1536, FXIa inh 1536)
COC(=O)CCC(=O)N1CCc2cc(S(=O)(=O)N3CCN(c4ccccc4Cl)CC3)ccc21	none (no result: AHR act)
O=C(Nc1ccc(Cl)cc1)c1ccc(Br)cc1F	AHR act 97 | AHR act cf 130 | PXR counter 65
Cc1nnc(-c2cccc(Br)c2)c2cn(-c3cccc(Br)c3)nc12	none
CCc1nc(SCC(=O)NCCc2ccccc2)c2oc3ccccc3c2n1	none
COc1cc2c(cc1NC(=O)Nc1cccc(C)c1)oc1ccccc12	none
CCN(c1ccccc1)S(=O)(=O)c1ccc(Cl)c(NC(=O)CN(C)C2CCN(C)CC2)c1	none (no result: STAT3 activator)
COc1ccc(NC(=O)c2ccc(C)cc2)c(OC)c1	AHR act 120 | AHR act cf 96
O=c1c(-c2ccc(Cl)cc2)cnc2n1CCS2	AHR act 116 | AHR act cf 131 | PXR counter 53
COc1cccc(C(=O)NC2=NCCS2)c1	AHR act 132.7 | AHR act cf 55.2 | PXR counter 13.1
COc1cccc(NC(=O)c2ccc3c(c2)OCO3)c1	AHR act 134.1 (no result: STAT3 activator, hK5 inh, thrombin 1536, FXIIa inh 1536, FXIa inh 1536) | AHR act cf inactive | PXR counter 26.1
Cc1nn(C)c(C)c1C(C)NC(=O)c1cc(COc2ccc(F)c(F)c2)on1 (stereo unspecified)	none (no result: STAT3 activator, hK5 inh, thrombin 1536, FXIIa inh 1536, FXIa inh 1536)
O=C(O)c1ccc(NC2=Nc3cccc4cccc2c34)cc1	none (no result: STAT3 activator, AHR act)
COc1ccccc1-n1cc(-c2ccccc2)[nH]c1=S	AHR act 102.3 (no result: STAT3 activator, hK5 inh, thrombin 1536, FXIIa inh 1536, FXIa inh 1536) | AHR act cf 105.7 | PXR counter 48.5
O=C(Nc1cccc(N2CCCC2)c1)c1cccs1	AHR act 88 | AHR act cf 92 | PXR counter 37
Cc1oc(-c2ccccc2Cl)nc1CSCC(=O)O	none
Cc1ccc(/C(O)=C2/C(=O)C(=O)N(CCN3CCOCC3)C2c2cccs2)cc1 (stereo unspecified)	none
O=S(=O)(Nc1ccc(-c2nc3cccnc3s2)cc1)c1cccs1	AHR act 95 | AHR act cf 98 | PXR counter 29
CC(=O)c1cccc(NC(=S)NC(=O)CC(C)(C)C)c1	none
CCOc1ccc(/C=N/NC(=O)c2cc3c(OC)cc(OC)cc3[nH]2)cc1OC	AHR act 85 (no result: STAT3 activator, hK5 inh, thrombin 1536, FXIIa inh 1536, FXIa inh 1536) | AHR act cf 86 | PXR counter 21
O=C(Nc1ccc(Cl)cc1)c1csc(Cc2ccccc2)n1	AHR act 85 | AHR act cf inactive | PXR counter inactive
Cc1c(C(=O)c2ccc(Cl)cc2Cl)cnc2cc3c(cc12)OCO3	none
CC(C)OC(=O)c1nnc(Cc2ccc(F)cc2)o1	AHR act 91 (no result: STAT3 activator) | AHR act cf inactive | PXR counter inactive
Fc1ccccc1Nc1nc2ccccc2n2nnnc12	AHR act 96.2 | AHR act cf 73.6 | PXR counter 11.0
O=C(NCc1ccco1)C(Cc1ccccc1)N1C(=O)c2ccccc2C1=O (stereo unspecified)	AHR act 112 | AHR act cf 93 | PXR counter 66
COc1ccc(CNn2c(-c3ccccc3F)nc3ccccc3c2=O)cc1OC	none
COc1ccccc1N1CCN(/N=C/c2c(C)nn(-c3ccccc3)c2C)CC1	none
CCNc1nc(SC(C(C)=O)C(C)=O)nc(N(C)C)n1	none
CCN(C(=O)C(C)OC(=O)c1nn(-c2ccccc2C(F)(F)F)cc1O)c1ccccc1 (stereo unspecified)	none (no result: STAT3 activator, hK5 inh, thrombin 1536, FXIIa inh 1536, FXIa inh 1536)
Cc1cc(C(=O)Nn2c(-c3ccc(Br)cc3)nc3ccccc3c2=O)ccc1[N+](=O)[O-]	AHR act 83 | AHR act cf 48 | PXR counter 49
Cn1c(=NC(=O)C2CC2)sc2cccc(F)c21	AHR act 100 | AHR act cf 119 | PXR counter 23
CC(=O)C[C@H](O)CC(=O)[C@H]1OC(=O)CCCCCCCc2ccccc21	none (no result: STAT3 activator, hK5 inh, thrombin 1536, FXIIa inh 1536, FXIa inh 1536)
CC(Oc1ccccc1)C(=O)Nc1cccc(-c2nc3ccccc3[nH]2)c1 (stereo unspecified)	none
Cc1cc(-c2n[nH]c(=S)n2/N=C/c2sccc2C)n[nH]1	AHR act 112 | AHR act cf 91 | PXR counter 25
Cc1ccc(S(=O)(=O)NC(=O)c2ccccc2C)cc1	none (no result: STAT3 activator, hK5 inh, thrombin 1536, FXIIa inh 1536, FXIa inh 1536)
Cc1ccnc(NC2OC(=O)c3ccccc32)c1 (stereo unspecified)	none
COC(=O)c1c(-c2cccnc2)csc1NC(=O)c1ccc2c(c1)OCO2	AHR act 113.6 (no result: STAT3 activator, hK5 inh, thrombin 1536, FXIIa inh 1536, FXIa inh 1536) | AHR act cf inactive | PXR counter inactive
C=CCc1c(C)nc(-c2ccccc2)nc1Nc1ccccc1O	AHR act 121 | AHR act cf 88 | PXR counter 134
NS(=O)(=O)c1ccc(CCNC(=O)c2ccc3ccccc3n2)cc1	none
O=c1c2ccccc2cnn1-c1ccc(Br)cc1	AHR act 136 | AHR act cf 109 | PXR counter 38
Cc1ccc(OCC(O)CN2CC3(C)CC2CC(C)(C)C3)cc1 (stereo unspecified)	none
CCn1ncc(-c2cc(C(=O)O)no2)c1C	AHR act 80 | AHR act cf inactive | PXR counter inactive
CCCNC(=O)COc1ccc(S(=O)(=O)Nc2ccc(C)cc2)cc1	none
COC(=O)c1cc(OC)c(OC)cc1NC(=O)c1ccc(C)o1	none
Cc1ccc(C(=O)COc2cc(C)nc3nncn23)cc1	none (no result: STAT3 activator)
CN1CCc2c(sc(/N=C/c3cc(Cl)ccc3O)c2C#N)C1	none (no result: STAT3 activator)
O=C1C=C(c2cccc(Br)c2)C[C@@H](c2ccc3c(c2)OCO3)C1	AHR act 86 (no result: STAT3 activator, hK5 inh, thrombin 1536, FXIIa inh 1536, FXIa inh 1536) | AHR act cf 83 | PXR counter 33
O=S(=O)(Nc1cccc2ncccc12)c1cccs1	none
COC(=O)C1CCN(C(=O)c2ccc(OC)c(S(=O)(=O)N3CCCc4ccccc43)c2)CC1	none (no result: STAT3 activator, hK5 inh, thrombin 1536, FXIIa inh 1536, FXIa inh 1536)
Cc1nc2ccc(NC(=O)c3oc4ccc(F)cc4c3C)cc2s1	AHR act 86 (no result: STAT3 activator, hK5 inh, thrombin 1536, FXIIa inh 1536, FXIa inh 1536) | AHR act cf 121 | PXR counter 20
Cc1cccc(NC(=O)c2cnc3scc(C)n3c2=O)c1	AHR act 79 | AHR act cf 96 | PXR counter 57
Cc1ccc2[nH]c(-c3ccccc3)cc(=O)c2c1	AHR act 135 | AHR act cf inactive | PXR counter 57
CN1CCN(Cn2cc(/C=C/C(=O)c3ccccc3)c3ccccc32)CC1	AHR act 86 | AHR act cf 110 | PXR counter 47
COc1ccc(NS(=O)(=O)c2cccc(C(=O)NNC(=O)c3cc(S(N)(=O)=O)ccc3OC)c2)cc1	none (no result: STAT3 activator, hK5 inh, thrombin 1536, FXIIa inh 1536, FXIa inh 1536)

Compound activity: PubChem, several laboratories
